Measurements collected from several papers.
Each line is one published result; the experiments were not run side by side.
Cell line: MCF7
Read-out: cell growth or viability

COc1cccc2c1C(=O)c1c(O)c3c(c(O)c1C2=O)C[C@@](O)(C(=O)CO)C[C@@H]3O[C@H]1C[C@H](N)[C@H](O)[C@H](C)O1 — viability (MTT; 10 µM; 24 h): 11.8%
C/C=C(/C)C(=O)O[C@@H]1[C@H](OC(C)=O)c2c(ccc3ccc(=O)oc23)OC1(C)C — IC50 (WST-1): 39.1 µM
C=C(C)[C@H](CC=C(C)C)Cc1c(O)cc(OC)c(C(=O)/C=C/c2ccc(O)cc2O)c1O — IC50 (MTT): 23 µM
CC(C)(C)CC(C)(C)Nc1c(-c2cccnc2)nc2ncccn12 — viability (MTT; 25 µM; 48 h): 93.9%
COc1cccc2c1C(=O)c1c(O)c3c(c(O)c1C2=O)C[C@@](O)(C(=O)CO)C[C@@H]3O[C@H]1C[C@H](N)[C@H](O)[C@H](C)O1 — IC50 (MTT; 48 h): 0.8 µM
O=C(Nc1ccccc1OS(=O)(=O)c1ccc(F)cc1)c1ccc2ncccc2c1 — viability (MTT; 100 µM; 24 h): 85.6%
COc1ccc(-c2nc3ncccn3c2NC(C)(C)CC(C)(C)C)cc1O — viability (MTT; 25 µM; 48 h): 65.3%
CC1(C)CC[C@]2(C)CC[C@]3(C)[C@H]4CC=C5[C@@H](CC[C@H](O)C5(C)C)[C@]4(C)CC[C@@]3(C)[C@@H]2C1 — IC50 (WST-1): 28.4 µM
COc1cc2c(OC)nc3c4cc5c(cc4cc(OCCN4CCC(N6CCCCC6)CC4)c3c2cc1OC)OCO5 — GI50 (MTT): 12 µM
COc1cc(O)c(CC=C(C)C)c2c1C(=O)CC(c1ccc(O)cc1)O2 (stereo not drawn) — IC50 (MTT; 48 h): > 100 µM
COC(=O)[C@]1(O)C[C@@H](O)[C@@H](O)[C@H](OC(=O)/C=C/c2ccc(O)c(O)c2)C1 — IC50 (WST-1): 10.2 µM
COc1cc2c(OC)nc3c4cc5c(cc4cc(OC(C)=O)c3c2cc1OC)OCO5 — GI50 (MTT): 4.5 µM
CC(C)(C)CC(C)(C)Nc1c(-c2cccc(C#N)c2)nc2ncccn12 — viability (MTT; 25 µM; 48 h): 73.6%
O=c1[nH]cc(F)c(=O)[nH]1 — CC50 (crystal violet; 72 h): 641 µM
C=C(C)[C@H](CC=C(C)C)Cc1c(O)cc(O)c2c1O[C@H](c1ccccc1O)CC2=O — IC50 (MTT; 48 h): 21.3 µM
